Measurements: ChEMBL document CHEMBL1151448, “Comparative antianaerobic activities of doripenem determined by MIC and time-kill analysis” (2008)

What was measured:
Assay type in all cases: functional
[1] = test system: Bacteroides thetaiotaomicron; test: Antimicrobial activity against beta lactamase-positive Bacteroides thetaiotaomicron isolated from intra-abdominal infection and pelvic inflammatory disease patients after 48 hrs by agar dilution method
How it was run: (§1)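 CLSI agar dilution on brucella blood agar supplemented with laked sheep blood, hemin and vitamin K. Inocula of about 1 × 10^5 CFU/spot were applied by Steers replicator, and plates were incubated 48 h at 35°C in an anaerobic glove box. MIC was the concentration giving marked growth reduction versus the anaerobic control plate. QC strains were included each run, and β-lactamase was detected by Cefinase disk.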

[2] = test system: Paeniclostridium sordellii; test: Antimicrobial activity against Clostridium sordellii isolated from intra-abdominal infection and pelvic inflammatory disease patients after 48 hrs by agar dilution method; conditions: Paraclostridium sordellii; how it was run: as §1
[3] = test system: Porphyromonas asaccharolytica; test: Antimicrobial activity against Porphyromonas asaccharolyticus isolated from intra-abdominal infection and pelvic inflammatory disease patients after 48 hrs by agar dilution method; how it was run: as §1
[4] = test system: Prevotella melaninogenica; test: Antimicrobial activity against beta lactamase-positive Prevotella melaninogenica isolated from intra-abdominal infection and pelvic inflammatory disease patients after 48 hrs by agar dilution method; how it was run: as §1
[5] = test system: Enterocloster clostridioformis; test: Antimicrobial activity against Clostridium clostridioforme isolated from intra-abdominal infection and pelvic inflammatory disease patients after 48 hrs by agar dilution method; how it was run: as §1
Bacteroides fragilis [6] = test: Antimicrobial activity against beta lactamase-positive Bacteroides fragilis isolated from intra-abdominal infection and pelvic inflammatory disease patients after 48 hrs by agar dilution method; how it was run: as §1
Prevotella nigrescens = test: Antimicrobial activity against beta lactamase-positive Prevotella nigrescens isolated from intra-abdominal infection and pelvic inflammatory disease patients after 48 hrs by agar dilution method; how it was run: as §1
Finegoldia magna [7] = test: Antimicrobial activity against Finegoldia magna isolated from intra-abdominal infection and pelvic inflammatory disease patients after 48 hrs by agar dilution method; how it was run: as §1
Prevotella corporis = test: Antimicrobial activity against beta lactamase-positive Prevotella corporis isolated from intra-abdominal infection and pelvic inflammatory disease patients after 48 hrs by agar dilution method; how it was run: as §1
Anaerococcus prevotii = test: Antimicrobial activity against Anaerococcus prevotii isolated from intra-abdominal infection and pelvic inflammatory disease patients after 48 hrs by agar dilution method; how it was run: as §1
[8] = test system: Parabacteroides distasonis; test: Antimicrobial activity against beta lactamase-positive Bacteroides distasonis isolated from intra-abdominal infection and pelvic inflammatory disease patients after 48 hrs by agar dilution method; how it was run: as §1
Prevotella bivia = test: Antimicrobial activity against beta lactamase-positive Prevotella bivia isolated from intra-abdominal infection and pelvic inflammatory disease patients after 48 hrs by agar dilution method; how it was run: as §1
Clostridium perfringens [9] = test: Antimicrobial activity against Clostridium perfringens isolated from intra-abdominal infection and pelvic inflammatory disease patients after 48 hrs by agar dilution method
How it was run: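 CLSI agar dilution on brucella blood agar supplemented with laked sheep blood, hemin and vitamin K. Inoculum about 1 × 10^5 CFU/spot, applied by Steers replicator. Plates incubated 48 h at 35°C in an anaerobic glove box. MIC is the concentration giving marked growth reduction versus the anaerobic control plate. Standard QC strains included in each run.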

Clostridioides difficile [10] = test: Antimicrobial activity against Clostridium difficile isolated from intra-abdominal infection and pelvic inflammatory disease patients after 48 hrs by time kill analysis
How it was run: (§2)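 Macrodilution in prereduced brucella broth with 5% laked horse blood cells, 5 μg/ml hemin and 1 μg/ml vitamin K1. Final inoculum 10^6 to 10^7 CFU/ml, prepared inside the anaerobe chamber. Vials incubated 48 h at 35°C in a shaking water bath. MIC read by inspecting the time-kill tubes, alongside an antibiotic-free growth control.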

Prevotella intermedia [11] = test: Antimicrobial activity against beta lactamase-positive Prevotella intermedia isolated from intra-abdominal infection and pelvic inflammatory disease patients after 48 hrs by agar dilution method; how it was run: as §1
[12] = test system: Clostridium paraputrificum; test: Antimicrobial activity against Clostridium paraputrificum isolated from intra-abdominal infection and pelvic inflammatory disease patients after 48 hrs by agar dilution method; how it was run: as §1
[13] = test system: Bacteroides thetaiotaomicron; test: Antimicrobial activity against beta lactamase-positive Bacteroides thetaiotaomicron isolated from intra-abdominal infection and pelvic inflammatory disease patients after 48 hrs by time kill analysis
How it was run: (§3)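 The MIC was read by inspecting macrodilution time-kill tubes. Vials held prereduced brucella broth with 5% laked horse blood cells, hemin 5 μg/ml and vitamin K1 1 μg/ml. Final inoculum was 10^6–10^7 CFU/ml, prepared inside the anaerobe chamber. Vials were incubated 48 h at 35°C in a shaking water bath.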

[Clostridium] innocuum = Antimicrobial activity against Clostridium innocuum isolated from intra-abdominal infection and pelvic inflammatory disease patients after 48 hrs by agar dilution method; how it was run: as §1
Finegoldia magna [14] = test: Antimicrobial activity against beta lactamase-positive Finegoldia magna isolated from intra-abdominal infection and pelvic inflammatory disease patients after 48 hrs by time kill analysis; how it was run: as §3
Fusobacterium mortiferum = test: Antimicrobial activity against beta lactamase-positive Fusobacterium mortiferum isolated from intra-abdominal infection and pelvic inflammatory disease patients after 48 hrs by agar dilution method; how it was run: as §1
Prevotella disiens = test: Antimicrobial activity against beta lactamase-positive Prevotella disiens isolated from intra-abdominal infection and pelvic inflammatory disease patients after 48 hrs by agar dilution method; how it was run: as §1
Anaerococcus tetradius = test: Antimicrobial activity against Anaerococcus tetradius isolated from intra-abdominal infection and pelvic inflammatory disease patients after 48 hrs by agar dilution method; how it was run: as §1
[15] = test system: Peptoniphilus asaccharolyticus; test: Antimicrobial activity against Peptoniphilus asaccharolyticus isolated from intra-abdominal infection and pelvic inflammatory disease patients after 48 hrs by agar dilution method; how it was run: as §1
Clostridium perfringens [16] = test: Antimicrobial activity against Clostridium perfringens isolated from intra-abdominal infection and pelvic inflammatory disease patients after 48 hrs by time kill analysis; how it was run: as §2
Porphyromonas levii = test: Antimicrobial activity against Porphyromonas levii isolated from intra-abdominal infection and pelvic inflammatory disease patients after 48 hrs by agar dilution method; how it was run: as §1
Fusobacterium varium = test: Antimicrobial activity against Fusobacterium varium isolated from intra-abdominal infection and pelvic inflammatory disease patients after 48 hrs by agar dilution method; how it was run: as §1
Prevotella buccae = test: Antimicrobial activity against beta lactamase-positive Prevotella buccae isolated from intra-abdominal infection and pelvic inflammatory disease patients after 48 hrs by agar dilution method; conditions: Segatella buccae; how it was run: as §1
[17] = test system: Peptostreptococcus anaerobius; test: Antimicrobial activity against Peptostreptococcus anaerobius isolated from intra-abdominal infection and pelvic inflammatory disease patients after 48 hrs by agar dilution method; how it was run: as §1
Thomasclavelia ramosa = test: Antimicrobial activity against Clostridium ramosum isolated from intra-abdominal infection and pelvic inflammatory disease patients after 48 hrs by agar dilution method; how it was run: as §1
Bacteroides ovatus = test: Antimicrobial activity against beta lactamase-positive Bacteroides ovatus isolated from intra-abdominal infection and pelvic inflammatory disease patients after 48 hrs by agar dilution method; how it was run: as §1
[18] = test system: Fusobacterium necrophorum; test: Antimicrobial activity against Fusobacterium necrophorum isolated from intra-abdominal infection and pelvic inflammatory disease patients after 48 hrs by agar dilution method; how it was run: as §1
Fusobacterium nucleatum [19] = test: Antimicrobial activity against beta lactamase-positive Fusobacterium nucleatum isolated from intra-abdominal infection and pelvic inflammatory disease patients after 48 hrs by agar dilution method; how it was run: as §1
Parvimonas micra = test: Antimicrobial activity against Micromonas micros isolated from intra-abdominal infection and pelvic inflammatory disease patients after 48 hrs by agar dilution method; how it was run: as §1
Phocaeicola vulgatus = test: Antimicrobial activity against beta lactamase-positive Bacteroides vulgatus isolated from intra-abdominal infection and pelvic inflammatory disease patients after 48 hrs by agar dilution method; how it was run: as §1
Bacteroides fragilis [20] = test: Antimicrobial activity against beta lactamase-positive Bacteroides fragilis isolated from intra-abdominal infection and pelvic inflammatory disease patients after 48 hrs by time kill analysis; how it was run: as §3
Prevotella denticola = test: Antimicrobial activity against beta lactamase-positive Prevotella denticola isolated from intra-abdominal infection and pelvic inflammatory disease patients after 48 hrs by agar dilution method; how it was run: as §1
Clostridioides difficile [21] = test: Antimicrobial activity against Clostridium difficile isolated from intra-abdominal infection and pelvic inflammatory disease patients after 48 hrs by agar dilution method; how it was run: as §1
Prevotella intermedia [22] = test: Antimicrobial activity against beta lactamase-positive Prevotella intermedia isolated from intra-abdominal infection and pelvic inflammatory disease patients after 48 hrs by time kill analysis; how it was run: as §3
[23] = test system: Paraclostridium bifermentans; test: Antimicrobial activity against Clostridium bifermentans isolated from intra-abdominal infection and pelvic inflammatory disease patients after 48 hrs by agar dilution method; how it was run: as §1
Fusobacterium nucleatum [24] = test: Antimicrobial activity against beta lactamase-positive Fusobacterium nucleatum isolated from intra-abdominal infection and pelvic inflammatory disease patients after 48 hrs by time kill analysis; how it was run: as §3
Porphyromonas gingivalis = test: Antimicrobial activity against Porphyromonas gingivalis isolated from intra-abdominal infection and pelvic inflammatory disease patients after 48 hrs by agar dilution method; how it was run: as §1
Clostridium cadaveris = test: Antimicrobial activity against Clostridium cadaveris isolated from intra-abdominal infection and pelvic inflammatory disease patients after 48 hrs by agar dilution method; how it was run: as §1

Cc1ncc([N+](=O)[O-])n1CCO [METRONIDAZOLE]
0.016 µg/mL: MIC (Fusobacterium nucleatum [24])
2 µg/mL: MIC50 (Prevotella bivia) | MIC90 (Prevotella bivia) | MIC90 (Clostridium perfringens [9]) | MIC90 (Prevotella intermedia [11]) | MIC90 (Prevotella disiens) | MIC50 (Anaerococcus tetradius) | MIC (Clostridium perfringens [16]) | MIC50 (Thomasclavelia ramosa) | MIC90 (Bacteroides ovatus) | MIC (Bacteroides fragilis [20])
0.5 µg/mL: MIC [2] | MIC50 [4] | MIC50 (Prevotella nigrescens) | MIC50 (Finegoldia magna [7]) | MIC50 (Prevotella corporis) | MIC (Clostridioides difficile [10]) | MIC50 (Prevotella intermedia [11]) | MIC [12] | MIC (Prevotella disiens) | MIC50 (Prevotella disiens) | MIC90 (Fusobacterium varium) | MIC50 [17] | MIC90 (Parvimonas micra) | MIC50 (Phocaeicola vulgatus) | MIC50 (Prevotella denticola) | MIC50 (Clostridioides difficile [21]) | MIC90 (Clostridioides difficile [21]) | MIC (Prevotella intermedia [22])
1 µg/mL: MIC50 [1] | MIC90 [1] | MIC90 [4] | MIC50 (Bacteroides fragilis [6]) | MIC90 (Bacteroides fragilis [6]) | MIC90 (Prevotella nigrescens) | MIC90 (Finegoldia magna [7]) | MIC90 (Prevotella corporis) | MIC [8] | MIC50 [8] | MIC90 [8] | MIC50 (Clostridium perfringens [9]) | MIC [13] | MIC50 ([Clostridium] innocuum) | MIC (Finegoldia magna [14]) | MIC50 [15] | MIC90 [15] | MIC50 (Prevotella buccae) | MIC90 (Prevotella buccae) | MIC90 [17] | MIC50 (Bacteroides ovatus) | MIC90 (Phocaeicola vulgatus) | MIC90 (Prevotella denticola)
≤ 0.125 µg/mL: MIC [3] | MIC [5] | MIC (Fusobacterium mortiferum) | MIC50 (Fusobacterium mortiferum) | MIC90 (Fusobacterium mortiferum) | MIC (Porphyromonas levii) | MIC [18] | MIC50 [18] | MIC90 [18] | MIC (Fusobacterium nucleatum [19]) | MIC50 (Fusobacterium nucleatum [19]) | MIC90 (Fusobacterium nucleatum [19]) | MIC (Porphyromonas gingivalis)
0.25 µg/mL: MIC (Anaerococcus prevotii) | MIC50 (Fusobacterium varium) | MIC50 (Parvimonas micra) | MIC [23] | MIC (Clostridium cadaveris)
